The source of these data is ChEMBL document CHEMBL4038313, “Expanding the Antiviral Spectrum of 3-Fluoro-2-(phosphonomethoxy)propyl Acyclic Nucleoside Phosphonates: Diamyl Aspartate Amidate Prodrugs” (J Med Chem, 2017).

The subject of data set [1] is Human immunodeficiency virus 1. The experiment in a line: Antiviral activity against CCR5 tropic HIV1 BaL infected in human TZM-bl cells assessed as inhibition of virus-induced cytopathic effect preincubated with cells for 30 mins followed by viral infection measured after 48 hrs in presence of p-24 HIV-1 Ag by luciferase reporter gene assay. The data set is classed as functional, cell-based. The following applies: Human immunodeficiency virus 1, BaL. The gist of the method: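 TZM-bl cells, 1 × 10^4 per well in DMEM with 10% FBS and 10 mM […], incubated 30 min at 37 °C with compound. Then HIV-1 NL4.3 (X4) or BaL (R5) added at 100 pg p24 Ag per well. After 48 h, cells lysed with luciferase substrate. Tat-induced luminescence read after 10 min dark incubation as a measure of replication.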

Data set [2] concerns Human immunodeficiency virus 1. The experiment in a line: Antiviral activity against CXCR4-tropic HIV-1 NL4-3 infected in human PHA-stimulated PBMC assessed as inhibition of viral replication by measuring reduction in p24 antigen production preincubated with cells for 30 mins followed by viral infection measured on day 10 post infection in presence of IL-2 by ELISA. The format is functional. The following applies: Human immunodeficiency virus 1, NL4-3. The gist of the method: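 PBMCs stimulated with 2 μg/mL PHA for 3 days at 37 °C, then 5 × 10^5 cells/ml preincubated 30 min at 37 °C with serial compound dilutions plus 2 ng/mL IL-2. Infected with 1500 pg/well HIV-1 BaL or 500 pg/well other isolates. IL-2 re-added on days 3 and 6. Supernatant p24 Ag measured by ELISA at day 10. EC50 is 50% inhibition of replication.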
Background: ELISA stands for enzyme-linked immunosorbent assay.

Data set [3] is described as follows: Selectivity index, ratio of CC50 for human PHA-stimulated PBMC to IC50 for CXCR4-tropic HIV-1 NL4-3 infected in human PHA-stimulated PBMC.
In data set [4] the test system is Human immunodeficiency virus 1. In words: Antiviral activity against tenofovir-resistant CXCR4-tropic HIV-1 NL4-3 harboring reverse transcriptase K65R mutant infected in human MT4 cells assessed as inhibition of viral replication inhibition of virus-induced cytopathic effect after 6 days by XTT dye based assay. The data set is classed as functional, cell-based. The following applies: Human immunodeficiency virus 1, NL4-3, MT4, 144 h. The gist of the method: (§1)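 MT-4 cells, 1 × 10^4 per well, given compound dilutions and wild-type NL4-3 or K65R NL4-3. Virus titred to give 85–95% cell killing at day 6. Incubated 6 days at 37 °C, 5% CO2. Viability read by XTT at 450/650 nm. EC50 from CPE reduction and toxicity from uninfected drug wells, by four-parameter fit. Fold change is K65R EC50 over wild-type EC50.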

Data set [5] has as its system Human immunodeficiency virus 1. The experiment in a line: Selectivity ratio of EC50 for tenofovir-resistant CXCR4-tropic HIV-1 NL4-3 harboring reverse transcriptase K65R mutant infected in human MT4 cells to EC50 for CXCR4-tropic HIV-1 NL4-3 infected in human MT4 cells. The data set is classed as functional. An outline of the steps:
as §1

Data set [6] has as its system Hepatitis B virus. The experiment in a line: Antiviral activity against HBV ayw1 infected in human HepG2(2.2.15) cells assessed as reduction in viral replication by measuring extracellular viral DNA copy number after 6 days by real-time qPCR method. The format is functional, cell-based. The following applies: ayw1, HepG2 2.2.15, 144 h. An outline of the steps: (§2)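 HepG2.2.15 cells (two copies of HBV ayw1 genome), 1.5 × 10^4/well in DMEM with 2% FBS and 380 μg/mL G418. After 16–24 h, compound added in triplicate, medium with compound renewed at day 3. Supernatant collected at day 6, Pronase-treated, and extracellular HBV DNA measured by TaqMan qPCR (precore/core) against an HBV DNA standard curve. EC50/EC90 derived; CC50 by MTS uptake.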
On the technique in general: Quantitative PCR measures a nucleic acid by following its amplification.

Data set [7] is described as follows: Cytotoxicity against human HepG2.2.15 cells assessed as cell viability by tetrazolium dye uptake assay. The data set is classed as cell-based, HepG2 2.2.15. The gist of the method:
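HepG2.2.15 cells (two integrated copies of HBV ayw1 genome) were seeded at 1.5 × 10^4 cells/well in DMEM with 2% FBS, 380 μg/mL G418, glutamine, antibiotics and nonessential amino acids. After 16−24 h, medium with various compound concentrations was added in triplicate and renewed on day 3. After 6 days of treatment, viability was read by MTS uptake and CC50 was calculated.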

Data set [8] can be described thus: Selectivity index, ratio of CC50 for HepG2.2.15 cells to EC50 for HBV ayw1 infected in human HepG2(2.2.15) cells assessed as reduction in viral replication by measuring extracellular viral DNA copy. An outline of the steps: as §2
For data set [9], the system named is Hepatitis B virus. In words: Antiviral activity against HBV ayw1 infected in human HepG2(2.2.15) cells assessed as reduction in viral replication by measuring intracellular viral DNA copy number after 6 days byr by real-time qPCR assay. The following applies: ayw1, HepG2 2.2.15, 144 h. The data set is classed as functional, cell-based. The gist of the method: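 Run as the HepG2.2.15 6-day assay (triplicate compound, medium with compound renewed at day 3). At the end, total intracellular DNA was isolated from the cells and HBV DNA copy number measured by TaqMan qPCR. EC50/EC90 derived; SI is CC50/EC50.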

Data set [10] deals with Human betaherpesvirus 5. The experiment in a line: Antiviral activity against Human cytomegalovirus AD169 infected in HEL cells assessed as inhibition of virus-induced cytopathic effect. The data set is classed as functional, cell-based. The following applies: Human betaherpesvirus 5, AD169, HEL. An outline of the steps: (§3)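 HEL fibroblast monolayers inoculated with 100 CCID50 HCMV (AD-169, Davis) or 20 PFU VZV (TK+ Oka, TK− 07-1). Adsorbed 1–2 h, inoculum removed, then incubated with compound dilutions. HCMV cytopathicity or VZV plaques scored once untreated infected controls reached completion. EC50 is 50% reduction. SI is CC50/EC50, and the potency ratio is the ratio of EC50s.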
On the technique in general: Cytopathic effects are the visible damage that an infection or toxin causes in cultured cells.

For data set [11], the system named is Human betaherpesvirus 5. The experiment in a line: Antiviral activity against HCMV Davis strain infected in HEL cells assessed as inhibition of virus-induced cytopathic effect. The data set is classed as functional, cell-based. The following applies: Human betaherpesvirus 5, Davis. An outline of the steps:
as §3

The subject of a further data set is Human alphaherpesvirus 3. In words: Antiviral activity against thymidine kinase deficient Varicella-Zoster virus 07-1 infected in HEL cells assessed as inhibition of plaque formation. The format is functional, cell-based. The following applies: Human alphaherpesvirus 3, 07-1, HEL. An outline of the steps:
as §3

The nature of data set [12]: Cytotoxic activity against HEL cells assessed as alteration of cell morphology after 3 days by microscopic method. The format is cell-based. The following applies: human. The gist of the method:
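HEL cells with compound; MCC is the lowest concentration giving microscopically detectable alteration of cell morphology.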

A short description of data set [13]: Selectivity index, ratio of CC50 for HEL cells to EC50 for thymidine kinase expressing Varicella-Zoster virus Oka. The following applies: human, read-out: Ratio CC50/EC50. The data set is classed as toxicity. An outline of the steps:
as §3

Data set [14] in a line: Selectivity index, ratio of CC50 for HEL cells to EC50 for thymidine kinase deficient Varicella-Zoster virus 07-1. The data set is classed as toxicity. The following applies: human, read-out: Ratio CC50/EC50. The gist of the method:
as §3

Data set [15] concerns Human immunodeficiency virus 1. In words: Antiviral activity against CXCR4-tropic HIV-1 NL4-3 infected in human MT4 cells assessed as inhibition of virus-induced cytopathic effect after 6 days by XTT dye based assay. The following applies: Human immunodeficiency virus 1, NL4-3, MT4, 144 h. The format is functional, cell-based. An outline of the steps: as §1

SMILES strings stand for the structures. pEC50, pIC50: −log10 of the molar value.

Consider `CCCCCOC(=O)C[C@H](NP(=O)(CO[C@H](CF)Cn1cnc2c(N)ncnc21)Oc1ccccc1)C(=O)OCCCCC` (stereo partly drawn), for which the pEC50 (in general, the negative decadic logarithm of the EC50, by convention in mol/L) was 8.40 in data set [1]; 6.77 in [4]; 8.00 in the data set with Hepatitis B virus [6]; 7.70 in the data set on Hepatitis B virus [9]; 5.40 in the data set with Human betaherpesvirus 5 [10]; 5.20 in the data set on Human betaherpesvirus 5 [11]. The values for the pEC50 (in the data set with Human alphaherpesvirus 3; in data set [15]) were 7.24 and 7.52, respectively. For the same compound, the pIC50 (usually −log10 of the IC50, conventionally taken in molar units) in [2] is 8.52. Moreover, in data set [3], the “Ratio CC50/IC50” value was more than 827. The “Ratio EC50” value in data set [5] worked out at 5.7. The EC90 (as a rule, the concentration at which the effect reaches the 90% level) was determined as 1.97 µM in the data set on Hepatitis B virus [6] and 6.08 µM in the data set with Hepatitis B virus [9]. The CC50 – broadly, the concentration that lowers cell viability or growth by half – in data set [7] is 20.3 to 22.6 µM. The “Ratio CC50/EC50” value in data set [8] was 2256. In data set [12], the MCC at 72 h was 31.4 µM. In addition, the selectivity ratio worked out at 39 in [13] and 34 in data set [14].
